{"data": "Measurements of several laboratories"}
{"Compound": "CN[C@H](CC(C)C)C(=O)N[C@H]1C(=O)N[C@@H](CC(N)=O)C(=O)N[C@H]2C(=O)NC3C(=O)N[C@H](C(=O)N[C@H](C(=O)NCCC[N+](C)(C)C)c4cc(O)cc(O)c4-c4cc3ccc4O)[C@H](O)c3ccc(c(Cl)c3)Oc3cc2cc(c3OC2OC(CO)C(O)[C@H](O)[C@@H]2O[C@H]2CC(C)(NCc3ccc(-c4ccc(Cl)cc4)cc3)[C@H](O)[C@H](C)O2)Oc2ccc(cc2Cl)[C@H]1O (some centres unmarked)", "host": "mouse", "sample": "plasma", "route": "intravenous", "dose": "10 mg/kg", "endpoint": "AUC", "result": "81100 ng·h/mL"}
{"Compound": "C[C@]12CC[C@H](n3ccnc3)CC1=CC[C@@H]1[C@@H]2CC[C@]2(C)C(n3cnc4ccccc43)=CC[C@@H]12.Cl", "host": "male CD-1 mouse", "sample": "plasma", "route": "oral", "dose": "10 mg/kg", "endpoint": "AUC(0-t)", "result": "22600 ng·h/mL"}
{"Compound": "NCC(=O)Nc1ccc(-n2nc(C(F)(F)F)cc2-c2ccc3c(ccc4ccccc43)c2)cc1", "host": "mouse", "sample": "plasma", "route": "oral", "dose": "80 mg/kg", "notes": "single dose", "endpoint": "AUC(0-t)", "result": "41400 ng·h/mL"}
{"Compound": "Cc1cc(C)nc(Nc2ncc(C(=O)NCCc3c(C)[nH]c4ccccc34)cn2)c1", "host": "C57BL/6 mouse", "sample": "plasma", "route": "intraperitoneal", "dose": "4.4 mg/kg", "endpoint": "AUC(0-inf)", "result": "155 ng·h/mL"}
{"Compound": "C[C@]12CC[C@H](O)CC1=CC[C@@H]1[C@@H]2CC[C@]2(C)C(n3cnc4ccccc43)=CC[C@@H]12.Cl", "host": "mouse", "sample": "plasma", "route": "intravenous", "dose": "1 mg/kg", "endpoint": "AUC(0-t)", "result": "44.3 ng·h/mL"}
{"Compound": "CCC[C@@](N)(CO)CCc1ccc(OCCCCCC(C)C)cc1", "host": "mouse", "sample": "plasma", "route": "intraperitoneal", "dose": "10 mg/kg", "endpoint": "AUC(0-t)", "result": "1.06 µM·h"}
{"Compound": "CN1CCCCC1Cn1cc(C(=O)c2cc([N+](=O)[O-])ccc2I)c2ccccc21 (racemic)", "host": "mouse", "sample": "plasma", "route": "oral", "dose": "25 mg/kg", "endpoint": "AUC", "result": "1230 ng·h/mL"}
{"Compound": "CCN(CC)CCCC[C@H](NC(=O)[C@H](CC(C)C)NC(=O)[C@H](C)NC(=O)[C@H](Cc1ccccc1)NC(=O)c1ccc(C(C)(C)C)cc1)C(=O)N[C@@H](CO)C(=O)OC", "host": "male Swiss mouse", "sample": "blood", "route": "intravenous", "dose": "3 mg/kg", "endpoint": "AUC(0-t)", "result": "1890 ng·h/mL"}
